Published values gathered from unrelated publications.
Protocols differ between the studies behind these lines.
Target: Mitogen-activated protein kinase kinase kinase 9 (MAP3K9, Homo sapiens, UniProt P80192)

COc1cccc(CNC(=O)c2nc3scc(COCc4ccc(C(=O)O)cc4)c3c(=O)[nH]2)c1 — remaining binding (cell-free assay, competition with immobilised ligand; 1 µM): 100%
Brc1cnc(Nc2cccc(CN3CCOCC3)c2)nc1NCCc1c[nH]cn1 — remaining activity (enzyme activity, inhibitor, radiometric; 1 µM): -1%
CN(C)CC#Cc1ccc(OCCCc2sc(N3CCc4cccc(C(=O)Nc5nc6ccccc6s5)c4C3)nc2C(=O)O)c(F)c1 — remaining binding (cell-free assay, competition with immobilised ligand; 1 µM): 92%
COc1cc2c(Nc3ccc(Br)cc3F)ncnc2cc1OCC1CCN(C)CC1 — remaining signal (cell-free assay; 0.5 µM): 96.1%
CCS(=O)(=O)c1cc2cc(C[C@](O)(CC(C)(C)c3ccc(F)cc3C(N)=O)C(F)(F)F)[nH]c2cn1 — remaining binding (cell-free assay, competition with immobilised ligand; 1 µM): 98%
c1cc(CN2CCOCC2)cc(Nc2nccc(NCCc3cnc[nH]3)n2)c1 — remaining activity (enzyme activity, inhibitor, radiometric; 1 µM): 73%
COc1cc2ncnc(Nc3ccc(Oc4ccccc4)c(C)c3C)c2cc1OC — inhibition (enzyme activity, inhibitor; 1 µM): 1%
O=C1Nc2ccc(Cl)cc2C1=Cc1cc(Cl)c(O)c(Cl)c1 — remaining signal (cell-free assay; 0.5 µM): 102%
COc1cc(/C=C/C(=O)CC(=O)/C=C/c2ccc(O)c(OC)c2)ccc1O — activity vs control (enzyme activity, inhibitor; 1 µM): 14%
O=C(O)c1cc(-c2ccc(C3CCNCC3)cc2)c2ccc(-c3ccc(C(F)(F)F)cc3)cc2c1 — remaining binding (cell-free assay, competition with immobilised ligand; 1 µM): 100%
CC(C)c1ccc(NC(=O)c2cccs2)c(-c2nc3ccccc3[nH]c2=O)c1 — activity vs control (enzyme activity, inhibitor; 1 µM): 92%
NS(=O)(=O)c1ccc(CNc2nc(Nc3cccc(CN4CCOCC4)c3)ncc2Br)cc1 — remaining activity (enzyme activity, inhibitor, radiometric; 1 µM): 25%
CCC(=O)N[C@H]1CC[C@@H](C(=O)N(C)c2ccc(-c3nc4ccccc4o3)cc2)C1 — remaining binding (cell-free assay, competition with immobilised ligand; 1 µM): 100%
COc1cc(Nc2cnc(C#N)c(O[C@H](C)CN(C)C)n2)ncc1-c1cnn(C)c1 — remaining activity (enzyme activity, inhibitor, radiometric; 1 µM): 92%
O=C(NCCCNc1nc(Nc2cccc(NC(=O)N3CCCC3)c2)ncc1C1CC1)C1CCC1 — remaining activity (enzyme activity, inhibitor, radiometric; 1 µM): 31%
CCCOc1ccc([C@@H]2[C@@H](C(=O)O)[C@H](c3ccc4c(c3)OCO4)CN2CC(=O)Nc2c(CC)cccc2CC)cc1 — remaining binding (cell-free assay, competition with immobilised ligand; 1 µM): 93%
NS(=O)(=O)c1ccc(CNc2nc(Nc3cccc(NC(=O)N4CCCC4)c3)ncc2C2CC2)cc1 — remaining activity (enzyme activity, inhibitor, radiometric; 1 µM): 89%
CC/C(=N\NC(=O)NCc1cccc(O)c1)c1ccc(O)c(C)c1O — inhibition (enzyme activity, inhibitor; 0.1 µM): 5.1%
C#Cc1cccc(Nc2ncnc3cc(OCCOC)c(OCCOC)cc23)c1 — remaining signal (cell-free assay; 0.5 µM): 111%
Cc1ccc(Nc2nccc(N(C)c3ccc4c(C)n(C)nc4c3)n2)cc1S(N)(=O)=O — inhibition (enzyme activity, inhibitor; 0.3 µM): 88%
Cc1nn(CC(F)(F)F)cc1Nc1ncc(C2CC2)c(NCCCNC(=O)C2CCC2)n1 — remaining activity (enzyme activity, inhibitor, radiometric; 1 µM): 78%
c1ccc(CNc2nc(N3CCOc4ccccc43)nc3c2CCCC3)cc1 — inhibition (target engagement in cells, inhibitor, chemoproteomics; 20 mM): 3.8%
NS(=O)(=O)c1ccc(CNc2nc(Nc3cccc(NC(=O)N4CCCC4)c3)ncc2Br)cc1 — remaining activity (enzyme activity, inhibitor, radiometric; 1 µM): 30%
CCCS(=O)(=O)Nc1ccc(F)c(C(=O)c2c[nH]c3ncc(-c4ccc(Cl)cc4)cc23)c1F — inhibition (enzyme activity, inhibitor; 1 µM): < 10%
CNC(=O)c1cc(Oc2ccc(NC(=O)Nc3ccc(Cl)c(C(F)(F)F)c3)cc2)ccn1 — inhibition (enzyme activity, inhibitor; 0.3 µM): -6%
Cc1c[nH]c2nccc(Oc3c(F)cc(Nc4cc(Cl)nc(N)n4)cc3F)c12 — remaining binding (cell-free assay, competition with immobilised ligand; 0.1 µM): 89%
CCCCNc1ncc2c(-c3ccc(F)cc3)nn(C[C@H]3CC[C@H](N)CC3)c2n1 — inhibition (target engagement in cells, inhibitor, chemoproteomics; 20 mM): 54.9%
c1ccc(N2CCN(Cc3nc4ccccc4[nH]3)CC2)nc1 — remaining binding (binding, competition with immobilised ligand; 1 µM): 100%
Cc1nn(CC(F)(F)F)cc1Nc1nccc(NCCc2cnc[nH]2)n1 — remaining activity (enzyme activity, inhibitor, radiometric; 1 µM): 77%
